The values that follow come from ChEMBL document CHEMBL1142124, “Antimicrobial prenylated anthracene derivatives from the leaves of Harungana madagascariensis” (2007).

The source made the active and inactive calls. The rule behind the calls is not given here.

The test system of test [1] is Priestia megaterium. Nature of the test: Antibacterial activity against Bacillus megaterium at 1 ug/uL by agar diffusion assay. Format: functional. In short, it runs like this: (§1)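 Filter-disk agar diffusion. 50 µL of test solution is applied to a sterile 9 mm disk, and the disk is air-dried. Disks sit on an agar medium suited to each organism, and the plate is sprayed with a suspension of that organism. Incubation is at 28 °C overnight. The radius of the inhibition zone is read in mm.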

Test [2] concerns Priestia megaterium. In words: Antibacterial activity against Bacillus megaterium at 5 ug/uL by agar diffusion assay. Format: functional. In short, it runs like this: as §1
In test [3] the test system is [Chlorella] fusca. In words: Antimicrobial activity against Chlorella fusca at 1 ug/uL by agar diffusion assay. Format: functional, organism-based. The settings on record: Scenedesmus fuscus. The essentials: as §1
Test [4] deals with [Chlorella] fusca. In words: Antimicrobial activity against Chlorella fusca at 5 ug/uL by agar diffusion assay. Format: functional. The settings on record: for Activity: Scenedesmus fuscus. The essentials:
as §1

Test [5] concerns Microbotryum violaceum. In words: Antimicrobial activity against Micobotryum violaceum at 1 ug/uL by agar diffusion assay. Format: functional, organism-based. The essentials: as §1
The subject of test [6] is Microbotryum violaceum. Nature of the test: Antimicrobial activity against Micobotryum violaceum at 5 ug/uL by agar diffusion assay. Format: functional. In short, it runs like this: as §1

`COC1c2c(CC=C(C)C)c(C)cc(O)c2C(=O)c2c(O)cc3c(c21)CC(C(C)(C)O)O3` (stereo not given) [KENGANTHRANOL C]: the “inhibition zone (IZ)” value was 6 mm in the test with Priestia megaterium [1] and 10 mm with Priestia megaterium [2]. Also, the outcome (in test [Chlorella] fusca [3]; in test [Chlorella] fusca [4]; in the test on Microbotryum violaceum [5]; in the test on Microbotryum violaceum [6]) was inactive.
For the compound `CC(C)=CCc1c(C)cc(O)c2c(O)c3c(cc12)[C@]1(CC=C(C)C)C[C@H](O)C(C)(C)[C@@H](C3=O)C1=O` [HARUNMADAGASCARIN D], the result (in the test on Priestia megaterium [1]; in test [Chlorella] fusca [3]; in test [Chlorella] fusca [4]; with Microbotryum violaceum [5]; in the test on Microbotryum violaceum [6]) was inactive. The “inhibition zone (IZ)” value in the test on Priestia megaterium [2] is 10 mm.
`CC(C)=CCc1c(C)c(CC=C(C)C)c2c(c1O)C(=O)c1c(O)cc(O)c(CC=C(C)C)c1C2`: the result (in the test with Priestia megaterium [1]; in the test with Priestia megaterium [2]; in test [Chlorella] fusca [3]; in test [Chlorella] fusca [4]; with Microbotryum violaceum [5]; with Microbotryum violaceum [6]) was inactive.
For `O=c1c2cc(O)ccc2oc2cccc(O)c12`, the “inhibition zone (IZ)” value turned out to be 9 mm in the test on Priestia megaterium [1], 12 mm in the test on Priestia megaterium [2], 10 mm in test [Chlorella] fusca [4] and 12 mm in the test with Microbotryum violaceum [6]. In addition, the outcome (in test [Chlorella] fusca [3]; in the test with Microbotryum violaceum [5]) was inactive.
Take `CC(C)=CCc1c(C)c2c3c(c1O)C(=O)c1c(O)cc4c(c1[C@]31O[C@H](C2)C(C)(C)O1)C=CC(C)(C)O4`: the outcome (in the test on Priestia megaterium [1]; in the test with Priestia megaterium [2]; in test [Chlorella] fusca [3]; in test [Chlorella] fusca [4]; in the test on Microbotryum violaceum [5]; with Microbotryum violaceum [6]) was inactive.
